Test results reported in publication PMC11362799 (The Journal of Biological Chemistry, 2024).

Molecular target: T1, human Gal-4C (Homo sapiens, UniProt P56470)
T1 sequence (P56470 179-323): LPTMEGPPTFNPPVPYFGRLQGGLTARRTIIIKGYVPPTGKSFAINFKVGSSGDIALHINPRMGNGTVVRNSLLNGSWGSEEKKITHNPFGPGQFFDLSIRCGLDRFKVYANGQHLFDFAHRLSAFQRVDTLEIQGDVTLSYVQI
Assay: Competitive solid-phase assay: Gal-4C binding to immobilized asialofetuin
Summary of the method: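 Human Gal-4C (residues 179–323, C-terminal His-tag, E. coli BL21) at 60 μg/ml final was preincubated 2 h at 37 °C with serially diluted glycan inhibitors; lactose was the reference. Mixtures went onto wells coated overnight at 4 °C with 10 µg/ml ASF (carbonate, pH 9.6) and BSA-blocked, for 2 h at 37 °C. Detection: biotinylated anti-Gal-4, HRP-streptavidin, TMB, A450. Values are means ± SEM from a representative of three experiments.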

OC[C@H]1O[C@@H](O[C@H]2[C@H](O)[C@@H](O)C(O)O[C@@H]2CO)[C@H](O)[C@@H](O)[C@H]1O (mixture of isomers) [lactose]
IC50: 7 mM
